Results reported in ChEMBL document CHEMBL1773054, “Ethionamide boosters: synthesis, biological activity, and structure-activity relationships of a series of 1,2,4-oxadiazole EthR inhibitors” (J Med Chem, 2011).
Converted amounts (≈) assume the structure as drawn.

Columns and labels:
RAW264.7 [1] = experiment: Cytotoxicity against mouse RAW264.7 cells at > 30 uM; assay type: cell-based
Liver = experiment: (§1) Intrinsic clearance in CD1 mouse liver microsomes by LC-MS-MS analysis; assay type: ADME, Microsome; settings: mouse, microsomes
In short: (§2)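 Male CD-1 mouse liver microsomes (0.6 mg protein/mL), compound 1 μM with 1% methanol vehicle, 5 mM MgCl2, 1 mM NADP, 5 mM glucose-6-phosphate, 0.4 U/mL G6PDH, 50 mM potassium phosphate pH 7.4, 37 °C, duplicates.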

[2] = Inhibition of EthR in Mycobacterium tuberculosis H37Rv expressing GFP infected in mouse RAW264.7 cells assessed as concentration required to ethionamide-induced 50% inhibition of bacterial growth after 5 days by microscopic analysis; assay type: cell-based; settings: RAW264.7, 120 h
In short: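 Raw264.7 macrophages infected with M. tuberculosis H37Rv-GFP (MOI 1:1, 2 h, 37 °C, shaking); extracellular bacilli killed with amikacin 20 μM for 1 h. Cells added to wells holding ethionamide fixed at 0.1 μg/mL plus ten 2-fold dilutions of compound. Incubated 5 days at 37 °C, 5% CO2. Macrophages stained with SYTO 60, then imaged by automated confocal microscopy. Read-out is % infected cells. EC50 is the mean of two experiments.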

[3] = Half life in CD1 mouse liver microsomes by LC-MS-MS analysis; assay type: ADME, Microsome; in short: as §2
RAW264.7 [4] = experiment: Inhibition of EthR in Mycobacterium tuberculosis H37Rv expressing GFP infected in mouse RAW264.7 cells assessed as potentiation of ethionamide-induced inhibition of intracellular bacterial growth after 5 days by microscopic analysis; assay type: cell-based
[5] = biological target: HTH-type transcriptional regulator EthR (Mycobacterium tuberculosis, UniProt P9WMC1); experiment: Inhibition of Mycobacterium tuberculosis EthR interaction to ethA promoter after 5 mins by surface plasmon resonance assay
Chain of HTH-type transcriptional regulator EthR (P9WMC1 whole entry): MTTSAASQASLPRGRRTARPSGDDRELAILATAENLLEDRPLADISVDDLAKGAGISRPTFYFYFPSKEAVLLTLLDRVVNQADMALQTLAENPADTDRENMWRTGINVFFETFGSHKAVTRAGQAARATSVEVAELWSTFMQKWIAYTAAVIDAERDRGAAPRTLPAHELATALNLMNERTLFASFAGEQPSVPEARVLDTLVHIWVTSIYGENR

[6] = as §1; assay type: ADME, Microsome; settings: CD1, mouse, liver microsomes; in short: as §2
[7] = Solubility of the compound at pH 7.4 after 24 hrs; assay type: physicochemical; settings: buffer
In short: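 A 10 mM DMSO solution was diluted into PBS pH 7.4 or methanol and shaken gently 24 h at room temperature. It was then centrifuged and passed through a 0.45 μm filter. Filtrate was diluted in methanol and read by LC-MS-MS. Solubility was taken from the PBS/methanol mass-signal area ratio.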

O=C(CCC(F)(F)F)N1CCC(c2nc(-c3cccs3)no2)CC1
Activity (RAW264.7 [1]): Non-toxic | CL (Liver): 213 µL/min/mg | EC50 [2]: 0.1 µM | half-life [3]: 5 min

O=C(Cc1ccc(C(F)(F)F)cc1)N1CCC(c2nc(-c3cccs3)no2)CC1
fold change (FC) (RAW264.7 [4]): 10 | EC50 [2]: > 5 µM

CCCCC(=O)N1CCC(c2nc(-c3cccs3)no2)CC1
EC50 [2]: 1.1 µM

CC(C)C[C@H](N)C(=O)N1CCC(c2nc(-c3cccs3)no2)CC1
EC50 [2]: > 5 µM

O=C(Cc1cccs1)N1CCC(c2nc(-c3cccs3)no2)CC1
IC50 [5]: 0.5 µM | microsomal CLint [6]: 412 µL/min/mg | solubility at 24 h [7]: 22 µg/mL (≈ 61.2 µM) | EC50 [2]: 0.1 µM | half-life [3]: 3 min

COc1cccc(CC(=O)N2CCC(c3nc(-c4cccs4)no3)CC2)c1
fold change (FC) (RAW264.7 [4]): 10 | EC50 [2]: > 5 µM

O=C(CC1CCCC1)N1CCC(c2nc(-c3cccs3)no2)CC1
Activity (RAW264.7 [1]): Toxic | EC50 [2]: 0.4 µM

O=C(c1ccccc1)N1CCC(c2nc(-c3cccs3)no2)CC1
fold change (FC) (RAW264.7 [4]): 10 | EC50 [2]: > 5 µM

CCC(=O)N1CCC(c2nc(-c3cccs3)no2)CC1
EC50 [2]: > 5 µM

O=C(CCC(F)(F)F)N1CCC[C@H](c2nc(-c3cccs3)no2)C1
EC50 [2]: > 5 µM

O=C(Cc1ccncc1)N1CCC(c2nc(-c3cccs3)no2)CC1
fold change (FC) (RAW264.7 [4]): 10 | EC50 [2]: > 5 µM

O=C(CCC(F)(C(F)(F)F)C(F)(F)F)N1CCC(c2nc(-c3cccs3)no2)CC1
EC50 [2]: > 5 µM

CC(C)(C)CC(=O)N1CCC(c2nc(-c3cccs3)no2)CC1
EC50 [2]: > 5 µM

O=C(Cc1ccccn1)N1CCC(c2nc(-c3cccs3)no2)CC1
fold change (FC) (RAW264.7 [4]): 10 | EC50 [2]: > 5 µM

O=C(Cc1ccccc1Cl)N1CCC(c2nc(-c3cccs3)no2)CC1
fold change (FC) (RAW264.7 [4]): 10 | EC50 [2]: > 5 µM

CCCC(=O)N1CCC(c2nc(-c3cccs3)no2)CC1
EC50 [2]: 2.1 µM

COc1ccc(CC(=O)N2CCC(c3nc(-c4cccs4)no3)CC2)cc1
fold change (FC) (RAW264.7 [4]): 10 | EC50 [2]: > 5 µM

O=C(Cc1cccc(C(F)(F)F)c1)N1CCC(c2nc(-c3cccs3)no2)CC1
fold change (FC) (RAW264.7 [4]): 10 | EC50 [2]: > 5 µM

COCCC(=O)N1CCC(c2nc(-c3cccs3)no2)CC1
EC50 [2]: > 5 µM

CC(C)NCC(O)COc1cccc2ccccc12 (stereo unspecified) [PROPRANOLOL]
half-life [3]: 13 min

Cc1ccccc1CC(=O)N1CCC(c2nc(-c3cccs3)no2)CC1
fold change (FC) (RAW264.7 [4]): 10 | EC50 [2]: > 5 µM

O=C(CCC(F)(F)F)NCCCc1nc(-c2cccs2)no1
EC50 [2]: > 5 µM

N#CCC(=O)N1CCC(c2nc(-c3cccs3)no2)CC1
microsomal CLint [6]: 11 µL/min/mg | solubility at 24 h [7]: 194 µg/mL (≈ 642 µM) | EC50 [2]: 1.5 µM | half-life [3]: 91 min

O=C(CCC(F)(F)F)N1CC[C@H](c2nc(-c3cccs3)no2)C1
EC50 [2]: 1.6 µM

O=C(Cc1ccccc1C(F)(F)F)N1CCC(c2nc(-c3cccs3)no2)CC1
fold change (FC) (RAW264.7 [4]): 10 | EC50 [2]: > 5 µM

COCC(=O)N1CCC(c2nc(-c3cccs3)no2)CC1
EC50 [2]: > 5 µM

CC(CC(=O)N1CCC(c2nc(-c3cccs3)no2)CC1)C(F)(F)F (stereo unspecified)
EC50 [2]: > 5 µM

CC(C)[C@H](N)C(=O)N1CCC(c2nc(-c3cccs3)no2)CC1
EC50 [2]: > 5 µM

CC(C)(C)CCC(=O)N1CCC(c2nc(-c3cccs3)no2)CC1
EC50 [2]: > 5 µM

O=C(CCC(F)(F)F)N1CCC[C@@H](c2nc(-c3cccs3)no2)C1
EC50 [2]: > 5 µM

O=C(NCC(F)(F)F)N1CCC(c2nc(-c3cccs3)no2)CC1
EC50 [2]: > 5 µM

O=C(Cc1cccc(Cl)c1)N1CCC(c2nc(-c3cccs3)no2)CC1
fold change (FC) (RAW264.7 [4]): 10 | EC50 [2]: > 5 µM

Cc1cccc(CC(=O)N2CCC(c3nc(-c4cccs4)no3)CC2)c1
fold change (FC) (RAW264.7 [4]): 10 | EC50 [2]: > 5 µM

O=C(CCc1cccs1)N1CCC(c2nc(-c3cccs3)no2)CC1
fold change (FC) (RAW264.7 [4]): 10 | EC50 [2]: > 5 µM

CC(C)CC(O)C(=O)N1CCC(c2nc(-c3cccs3)no2)CC1 (stereo unspecified)
EC50 [2]: > 5 µM

O=C(CCC1CCCCC1)N1CCC(c2nc(-c3cccs3)no2)CC1
EC50 [2]: 1.8 µM

CC(C)CC(=O)N1CCC(c2nc(-c3cccs3)no2)CC1
EC50 [2]: 2.5 µM

O=C(CCC(F)(F)F)N1CC[C@@H](c2nc(-c3cccs3)no2)C1
Activity (RAW264.7 [1]): Non-toxic | solubility at 24 h [7]: 80 µg/mL (≈ 232 µM) | EC50 [2]: 0.4 µM | half-life [3]: 298 min

CC(C)CCC(=O)N1CCC(c2nc(-c3cccs3)no2)CC1
Activity (RAW264.7 [1]): Toxic | EC50 [2]: 0.1 µM

CC(=O)N1CCC(c2nc(-c3cccs3)no2)CC1
EC50 [2]: > 5 µM

O=C(Cc1ccccc1F)N1CCC(c2nc(-c3cccs3)no2)CC1
fold change (FC) (RAW264.7 [4]): 10 | EC50 [2]: > 5 µM

O=C(CCC(F)(F)F)N1CC(c2nc(-c3cccs3)no2)C1
EC50 [2]: > 5 µM

O=C(Cc1ccc(Cl)cc1)N1CCC(c2nc(-c3cccs3)no2)CC1
fold change (FC) (RAW264.7 [4]): 10 | EC50 [2]: 2.2 µM

O=C(CC(O)C(F)(F)F)N1CCC(c2nc(-c3cccs3)no2)CC1 (stereo unspecified)
EC50 [2]: > 5 µM

[N-]=[N+]=NCC(=O)N1CCC(c2nc(-c3cccs3)no2)CC1
EC50 [2]: 1.2 µM

O=C(CC1CCCCC1)N1CCC(c2nc(-c3cccs3)no2)CC1
Activity (RAW264.7 [1]): Toxic | EC50 [2]: 0.3 µM

CC1CCC(CC(=O)N2CCC(c3nc(-c4cccs4)no3)CC2)CC1 (stereo unspecified)
EC50 [2]: > 5 µM

O=C(Cc1ncc[nH]1)N1CCC(c2nc(-c3cccs3)no2)CC1
fold change (FC) (RAW264.7 [4]): 10 | EC50 [2]: > 5 µM

COc1ccccc1CC(=O)N1CCC(c2nc(-c3cccs3)no2)CC1
fold change (FC) (RAW264.7 [4]): 10 | EC50 [2]: > 5 µM

O=S(=O)(CCC(F)(F)F)N1CCC(c2nc(-c3cccs3)no2)CC1
EC50 [2]: > 5 µM

O=C(Cc1ccc(F)cc1)N1CCC(c2nc(-c3cccs3)no2)CC1
fold change (FC) (RAW264.7 [4]): 10 | EC50 [2]: 0.8 µM

O=C(Cc1cccc(F)c1)N1CCC(c2nc(-c3cccs3)no2)CC1
fold change (FC) (RAW264.7 [4]): 10 | EC50 [2]: > 5 µM

O=C(Cc1cccnc1)N1CCC(c2nc(-c3cccs3)no2)CC1
fold change (FC) (RAW264.7 [4]): 10 | EC50 [2]: > 5 µM

O=C(O)CCC(=O)N1CCC(c2nc(-c3cccs3)no2)CC1
EC50 [2]: > 5 µM

O=C(CC(F)(F)F)N1CCC(c2nc(-c3cccs3)no2)CC1
EC50 [2]: 1.3 µM

O=C(Cc1ccccc1)N1CCC(c2nc(-c3cccs3)no2)CC1
fold change (FC) (RAW264.7 [4]): 10 | IC50 [5]: 5.6 µM | EC50 [2]: 2.1 µM

O=C(CC1CC1)N1CCC(c2nc(-c3cccs3)no2)CC1
Activity (RAW264.7 [1]): Non-toxic | IC50 [5]: 1.1 µM | solubility at 24 h [7]: 64 µg/mL (≈ 202 µM) | EC50 [2]: 0.2 µM

Cc1ccc(CC(=O)N2CCC(c3nc(-c4cccs4)no3)CC2)cc1
fold change (FC) (RAW264.7 [4]): 10 | EC50 [2]: > 5 µM

CC(CC(F)(F)F)C(=O)N1CCC(c2nc(-c3cccs3)no2)CC1 (stereo unspecified)
EC50 [2]: > 5 µM
